# Reference: ChEMBL document CHEMBL1921722, “In vitro and in vivo evaluation of select kahalalide F analogs with antitumor and antifungal activities” (Bioorg Med Chem, 2011)
# Activity calls are given as the source filed them.
# Assays:
# Aspergillus fumigatus = test: Antimicrobial activity against Aspergillus fumigatus ATCC 90906 by CLSI method; format: functional, organism-based
# Candida albicans = test: Antimicrobial activity against Candida albicans ATCC 90028 by CLSI method; format: functional, organism-based
# Escherichia coli = test: Antimicrobial activity against Escherichia coli ATCC 35218 by CLSI method; format: functional, organism-based
# [1] = system: Mycobacterium intracellulare; test: Antimicrobial activity against Mycobacterium intracellular ATCC 23068 after 5 days by MABA assay; format: functional, organism-based; conditions: ATCC 23068, 120 h
# Outline: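 M. intracellulare was tested by a modified Franzblau method. Samples were serially diluted in 20% DMSO/saline, run in duplicate, and inocula were adjusted by OD630. […] IC50 is 50% growth inhibition; MIC is the lowest concentration with no detectable growth.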
# Fusarium sp. = test: Antimicrobial activity against Fusarium sp. by CLSI method; format: functional, organism-based
# PC-3 = test: Cytotoxicity against human PC3 cells by sulforhodamine B assay; format: functional; conditions: for GI50: read-out: GI50
# Outline: (§1)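 NCI Developmental Therapeutics Program 60-cell-line human tumor panel screen, run at NCI. A single-concentration pre-screen was followed by a five-concentration dose-response in 10-fold steps. GI50 is the concentration that reduces growth of treated cells to half that of untreated control cells. TGI is the concentration that completely halts growth.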
# Staphylococcus aureus = test: Antimicrobial activity against methicillin-resistant Staphylococcus aureus ATCC 43300 by CLSI method; format: functional, organism-based
# Cryptococcus neoformans = test: Antimicrobial activity against Cryptococcus neoformans ATCC 90113 by CLSI method; format: functional, organism-based
# Pseudomonas aeruginosa = test: Antimicrobial activity against Pseudomonas aeruginosa ATCC 27853 by CLSI method; format: functional, organism-based
# [2] = Acute toxicity in iv dosed mouse assessed as mortality; conditions: in vivo
# RPMI-8226 = test: Cytotoxicity against human RPMI8226 cells by sulforhodamine B assay; format: functional; conditions: read-out: GI50; outline: as §1
# COLO 205 = test: Cytotoxicity against human COLO205 cells by sulforhodamine B assay; format: functional; conditions: read-out: GI50
# Outline: (§2)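 Run at NCI in the DTP 60-cell-line human tumor panel by standard procedure. Compounds were first screened at a single concentration, then tested at five tenfold-spaced concentrations. GI50 is the concentration reducing treated-cell growth to half that of untreated controls; TGI is the concentration completely halting growth.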
# Hs-578T = test: Cytotoxicity against human Hs578T cells by sulforhodamine B assay; format: functional; outline: as §1
# DU-145 = test: Cytotoxicity against human DU145 cells by sulforhodamine B assay; format: functional; conditions: read-out: GI50
# Outline: (§3)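 Run by the NCI Developmental Therapeutics Program on its 60-line human tumour cell panel using the standard procedure. Compounds went through a single-concentration prescreen first, and those active by NCI criteria went on to a five-concentration growth-inhibition test. GI50 is the concentration that cuts growth of treated cells to half that of untreated control cells.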
# NCI-H322M = test: Cytotoxicity against human NCI-H322M cells by sulforhodamine B assay; format: functional; conditions: read-out: GI50; outline: as §1
# HCC 2998 = test: Cytotoxicity against human HCC2998 cells by sulforhodamine B assay; format: functional; conditions: read-out: GI50; outline: as §3
# KM12 = test: Cytotoxicity against human KM12 cells by sulforhodamine B assay; format: functional; conditions: read-out: GI50; outline: as §1
# A549 = test: Cytotoxicity against human A549 cells by sulforhodamine B assay; format: functional; conditions: read-out: GI50; outline: as §2
# SK-OV-3 = test: Cytotoxicity against human SKOV3 cells by sulforhodamine B assay; format: functional; conditions: read-out: GI50; outline: as §1
# HT-29 = test: Cytotoxicity against human HT-29 cells by sulforhodamine B assay; format: functional; conditions: read-out: GI50; outline: as §3
# UACC-257 = test: Cytotoxicity against human UACC257 cells by sulforhodamine B assay; format: functional; conditions: read-out: GI50; outline: as §1
# SNB-75 = test: Cytotoxicity against human SNB75 cells by sulforhodamine B assay; format: functional; conditions: read-out: GI50; outline: as §1
compound,measurement,setting,value
C/C=C1\NC(=O)[C@H](Cc2ccccc2)NC(=O)[C@@H](C(C)C)NC(=O)[C@@H]([C@H](C)CC)NC(=O)[C@H](NC(=O)[C@H](NC(=O)[C@H](CCCN)NC(=O)[C@H]2CCCN2C(=O)[C@H](NC(=O)[C@@H](NC(=O)[C@@H](NC(=O)[C@H](NC(=O)CCCC(C)C)C(C)C)[C@@H](C)O)C(C)C)C(C)C)[C@H](C)CC)[C@H](C)OC(=O)[C@H](C(C)C)NC1=O [KAHALALIDE F],MFC,Aspergillus fumigatus,20 µM
same,MIC,Aspergillus fumigatus,10 µM
same,MFC,Candida albicans,20 µM
same,MIC,Candida albicans,10 µM
same,Activity,Escherichia coli,inactive
same,IC50,[1],> 20000 nM
same,MBC,[1],> 20 µM
same,MIC,[1],> 20 µM
same,Activity,Fusarium sp.,Active
same,GI50,PC-3,170 nM
same,Activity,Staphylococcus aureus,inactive
same,MFC,Cryptococcus neoformans,5 µM
same,MIC,Cryptococcus neoformans,5 µM
same,Activity,Pseudomonas aeruginosa,inactive
same,MTD,[2],0.28 mg/kg
O=C(O)c1cn(C2CC2)c2cc(N3CCNCC3)c(F)cc2c1=O [CIPROFLOXACIN],MBC,[1],> 1 µM
same,MIC,[1],1 µM
C[C@@H]1[C@H](O)[C@@H](C)/C=C/C=C/C=C/C=C/C=C/C=C/C=C/[C@H](O[C@@H]2O[C@H](C)[C@@H](O)[C@H](N)[C@@H]2O)C[C@@H]2O[C@](O)(C[C@@H](O)C[C@@H](O)[C@H](O)CC[C@@H](O)C[C@@H](O)CC(=O)O[C@H]1C)C[C@H](O)[C@H]2C(=O)O [AMPHOTERICIN B],MFC,Aspergillus fumigatus,2.5 µM
same,MIC,Aspergillus fumigatus,2.5 µM
same,IC50,Candida albicans,250 nM
same,MFC,Candida albicans,1.25 µM
same,MIC,Candida albicans,0.625 µM
same,MFC,Cryptococcus neoformans,0.06 µM
same,MIC,Cryptococcus neoformans,0.016 µM
CC(=O)O[C@H]1C(=O)[C@@]2(C)[C@H]([C@H](OC(=O)c3ccccc3)[C@]3(O)C[C@H](OC(=O)[C@H](O)[C@@H](NC(=O)c4ccccc4)c4ccccc4)C(C)=C1C3(C)C)[C@]1(OC(C)=O)CO[C@@H]1C[C@@H]2O [PACLITAXEL],GI50,RPMI-8226,2 nM
same,GI50,COLO 205,3 nM
same,GI50,Hs-578T; read-out: GI50,3 nM
same,TGI,Hs-578T; read-out: TGI,100 nM
same,GI50,PC-3,4 nM
same,TGI,PC-3; read-out: TGI,10000 nM
same,GI50,DU-145,5 nM
same,GI50,NCI-H322M,13 nM
same,GI50,HCC 2998,3 nM
same,GI50,KM12,4 nM
same,GI50,A549,4 nM
same,GI50,SK-OV-3,8 nM
same,GI50,HT-29,2 nM
same,GI50,UACC-257,40 nM
same,GI50,SNB-75,4 nM
